The record followed here is ChEMBL document CHEMBL3734698, “1H-Pyrazolo[3,4-g]hexahydro-isoquinolines as potent GR antagonists with reduced hERG inhibition and an improved pharmacokinetic profile” (Bioorg Med Chem Lett, 2015).

The structures appear in SMILES notation. Activity calls are given as the source filed them. The calls are words filed in the database; no cut-off is given here.

One may read the IC50 as the concentration at which inhibition is half-maximal. What is called Ki is a dissociation constant, usually derived from enzyme kinetics or from competition with a known ligand. In general, EC50 refers to the concentration at which the effect is half-maximal. For orientation: bioavailability means the share of a dose that reaches the circulation, judged against a reference dose that is usually intravenous. As a reminder, the Cmax is the maximum level reached in the sampled fluid or tissue. As usually defined, the clearance is the rate of elimination divided by the concentration. Usually Emax stands for the size of the effect at its maximum, as opposed to the concentration needed.

For data set [1], the target named is Voltage-gated inwardly rectifying potassium channel KCNH2 (Homo sapiens, UniProt Q12809). The experiment in a line: Inhibition of human ERG by patch clamp technique.
Data set [2] addresses T1, Glucocorticoid receptor (Homo sapiens, UniProt P04150).
T1 sequence (P04150 whole entry): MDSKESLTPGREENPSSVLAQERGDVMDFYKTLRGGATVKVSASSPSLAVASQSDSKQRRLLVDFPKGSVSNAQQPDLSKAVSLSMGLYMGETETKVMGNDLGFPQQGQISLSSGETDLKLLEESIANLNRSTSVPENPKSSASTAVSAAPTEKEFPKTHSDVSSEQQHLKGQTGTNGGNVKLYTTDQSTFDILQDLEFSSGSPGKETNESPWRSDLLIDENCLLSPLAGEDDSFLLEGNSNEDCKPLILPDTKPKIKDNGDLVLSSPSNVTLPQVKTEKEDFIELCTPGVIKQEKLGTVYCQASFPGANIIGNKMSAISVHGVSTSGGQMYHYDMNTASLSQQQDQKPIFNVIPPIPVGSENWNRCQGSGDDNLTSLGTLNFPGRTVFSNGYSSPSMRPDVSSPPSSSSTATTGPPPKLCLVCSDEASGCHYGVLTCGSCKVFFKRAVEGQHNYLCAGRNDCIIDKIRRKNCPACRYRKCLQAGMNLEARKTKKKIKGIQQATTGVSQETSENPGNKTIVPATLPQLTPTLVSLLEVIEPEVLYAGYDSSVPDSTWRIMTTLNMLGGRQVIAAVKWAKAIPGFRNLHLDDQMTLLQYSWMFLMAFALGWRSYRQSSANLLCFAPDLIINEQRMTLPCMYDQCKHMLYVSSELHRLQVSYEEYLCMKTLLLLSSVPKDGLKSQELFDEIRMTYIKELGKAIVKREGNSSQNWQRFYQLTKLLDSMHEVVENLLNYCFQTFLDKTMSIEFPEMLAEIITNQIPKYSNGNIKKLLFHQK
The experiment in a line: Antagonist activity at glucocorticoid receptor in human primary hepatocytes assessed as inhibition of glucocorticoid-induced TAT activity. In kind it is cell-based, Hepatocyte. Summed up:
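Primary human hepatocytes stimulated with dexamethasone to induce tyrosine amino transferase (TAT) activity. Compounds were tested for their ability to block this dexamethasone effect as a measure of GR antagonism. They were also run without dexamethasone to check for TAT induction, a measure of GR agonism. Read-out was TAT activity, reported as K_i.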

Data set [3] addresses T2, Glucocorticoid receptor (Rattus norvegicus, UniProt P06536).
T2 sequence (P06536 whole entry): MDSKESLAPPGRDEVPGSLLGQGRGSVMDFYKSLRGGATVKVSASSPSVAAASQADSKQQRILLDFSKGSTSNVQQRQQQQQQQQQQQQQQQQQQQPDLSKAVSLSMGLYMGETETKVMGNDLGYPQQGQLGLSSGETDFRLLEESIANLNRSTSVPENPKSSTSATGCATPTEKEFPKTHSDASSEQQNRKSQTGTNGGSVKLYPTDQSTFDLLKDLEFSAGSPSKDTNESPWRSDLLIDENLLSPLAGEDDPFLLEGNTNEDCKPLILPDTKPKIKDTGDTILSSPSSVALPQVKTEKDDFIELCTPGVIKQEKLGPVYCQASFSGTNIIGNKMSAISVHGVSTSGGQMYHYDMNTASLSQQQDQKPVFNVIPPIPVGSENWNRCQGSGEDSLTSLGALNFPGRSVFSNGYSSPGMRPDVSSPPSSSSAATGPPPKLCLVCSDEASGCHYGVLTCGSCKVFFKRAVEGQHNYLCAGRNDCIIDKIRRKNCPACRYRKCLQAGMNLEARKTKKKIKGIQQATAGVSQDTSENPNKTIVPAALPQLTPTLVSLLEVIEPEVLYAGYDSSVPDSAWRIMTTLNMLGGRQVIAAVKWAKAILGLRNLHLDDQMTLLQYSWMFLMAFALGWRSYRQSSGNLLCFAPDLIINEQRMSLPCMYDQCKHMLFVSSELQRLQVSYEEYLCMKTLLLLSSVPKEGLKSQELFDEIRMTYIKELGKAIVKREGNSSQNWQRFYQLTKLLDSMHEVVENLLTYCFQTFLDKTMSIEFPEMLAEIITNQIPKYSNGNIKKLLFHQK
The experiment in a line: Antagonist activity at glucocorticoid receptor in rat primary hepatocytes assessed as inhibition of glucocorticoid-induced TAT activity. In kind it is cell-based, Hepatocyte. Summed up: (§1)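 Glucocorticoid receptor antagonism was measured as blockade of dexamethasone-induced tyrosine amino transferase (TAT) activity. Cells were rat H4IIEC3 cells or primary hepatocytes from rat or cynomolgus monkey, as the line specifies.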

Data set [4] can be described thus: Antagonist activity at glucocorticoid receptor in cynomolgus monkey primary hepatocytes assessed as inhibition of glucocorticoid-induced TAT activity. The class given is cell-based, Macaca fascicularis. The settings on record: hepatocyte. Summed up:
as §1

Data set [5] concerns the target T2, Glucocorticoid receptor. The experiment in a line: Agonist activity at glucocorticoid receptor in rat primary hepatocytes assessed as inhibition of glucocorticoid-induced TAT activity. The class given is cell-based, Hepatocyte.
Data set [6] in a line: Agonist activity at glucocorticoid receptor in dog primary hepatocytes assessed as […] TAT activity. In kind it is cell-based. The settings on record: Canis lupus familiaris, Hepatocyte.
Data set [7] in a line: Oral bioavailability in rat at 5 mg/kg. The settings on record: in vivo. The class given is ADME, organism-based. Summed up:
(§2)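 Rat pharmacokinetics: oral dosing at 5 mg/kg in 10% DMSO in 0.5% aqueous methyl cellulose. Intravenous dosing at 1 mg/kg in 10% DMSO, 45% PEG400 and 45% propylene glycol. Plasma Cmax was taken after the oral dose and clearance after the iv dose, and oral bioavailability was derived.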

Data set [8] is described as follows: Cmax in rat at 5 mg/kg, po. The class given is ADME, organism-based. Also on record: dose 5 mg/kg, route oral. The settings on record: in vivo. Summed up:
as §2

Data set [9] can be described thus: Clearance in rat at 1 mg/kg, iv. In kind it is ADME, organism-based. The following applies: in vivo. Summed up: as §2
In data set [10] the test system is Rattus norvegicus. As to the kind of experiment: Reduction in olanzapine-induced weight gain in rat at 20 mg/kg, po bid administered for 21 days measured from day 4 of compound dosing. In kind it is functional, organism-based.
Data set [11] has as its system Rattus norvegicus. The experiment in a line: Reduction in cortisone-induced glucose level in rat at 30 mg/kg, po bid. The class given is functional, organism-based. Summed up: (§3)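 Rats received cortisone 30 mg/kg sc once daily for six days. Test agent was given orally twice daily at 30 mg/kg. Glucose and insulin levels were compared with cortisone-only and no-cortisone controls, with mifepristone at the same oral regimen as positive control.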

Data set [12] has as its system Rattus norvegicus. The experiment in a line: Reduction in cortisone-induced insulin level in rat at 30 mg/kg, po bid. The class given is functional, organism-based. A digest of the protocol:
as §3

In data set [13] the target is T3, Glucocorticoid receptor (Rattus norvegicus) (UniProt P06536).
T3 sequence (whole entry): T2 sequence (P06536 whole entry)
As to the kind of experiment: Antagonist activity at glucocorticoid receptor in rat primary hepatocytes assessed as inhibition of glucocorticoid-induced TAT activity relative to control. In kind it is cell-based. The settings on record: Hepatocyte. Summed up:
as §1

The subject of data set [14] is Hepatocyte. The experiment in a line: Antagonist activity at glucocorticoid receptor in cynomolgus monkey primary hepatocytes assessed as inhibition of glucocorticoid-induced TAT activity relative to control. In kind it is cell-based. The settings on record: Macaca fascicularis. Summed up:
as §1

For data set [15], the target named is T3, Glucocorticoid receptor (Rattus norvegicus). As to the kind of experiment: Agonist activity at glucocorticoid receptor in rat primary hepatocytes assessed as inhibition of glucocorticoid-induced TAT activity relative to control. In kind it is cell-based. The settings on record: Hepatocyte.
Data set [16] relates to Hepatocyte. The experiment in a line: Agonist activity at glucocorticoid receptor in dog primary hepatocytes assessed as […] TAT activity relative to control. In kind it is cell-based. The following applies: Canis lupus familiaris.
Data set [17] addresses T1, Glucocorticoid receptor. The experiment in a line: Binding affinity to human recombinant glucocorticoid receptor by fluorescence polarization assay. A general note: Polarisation of emitted light reports the rotation of a fluorescent probe.

Chain of Voltage-gated inwardly rectifying potassium channel KCNH2 (Q12809 whole entry): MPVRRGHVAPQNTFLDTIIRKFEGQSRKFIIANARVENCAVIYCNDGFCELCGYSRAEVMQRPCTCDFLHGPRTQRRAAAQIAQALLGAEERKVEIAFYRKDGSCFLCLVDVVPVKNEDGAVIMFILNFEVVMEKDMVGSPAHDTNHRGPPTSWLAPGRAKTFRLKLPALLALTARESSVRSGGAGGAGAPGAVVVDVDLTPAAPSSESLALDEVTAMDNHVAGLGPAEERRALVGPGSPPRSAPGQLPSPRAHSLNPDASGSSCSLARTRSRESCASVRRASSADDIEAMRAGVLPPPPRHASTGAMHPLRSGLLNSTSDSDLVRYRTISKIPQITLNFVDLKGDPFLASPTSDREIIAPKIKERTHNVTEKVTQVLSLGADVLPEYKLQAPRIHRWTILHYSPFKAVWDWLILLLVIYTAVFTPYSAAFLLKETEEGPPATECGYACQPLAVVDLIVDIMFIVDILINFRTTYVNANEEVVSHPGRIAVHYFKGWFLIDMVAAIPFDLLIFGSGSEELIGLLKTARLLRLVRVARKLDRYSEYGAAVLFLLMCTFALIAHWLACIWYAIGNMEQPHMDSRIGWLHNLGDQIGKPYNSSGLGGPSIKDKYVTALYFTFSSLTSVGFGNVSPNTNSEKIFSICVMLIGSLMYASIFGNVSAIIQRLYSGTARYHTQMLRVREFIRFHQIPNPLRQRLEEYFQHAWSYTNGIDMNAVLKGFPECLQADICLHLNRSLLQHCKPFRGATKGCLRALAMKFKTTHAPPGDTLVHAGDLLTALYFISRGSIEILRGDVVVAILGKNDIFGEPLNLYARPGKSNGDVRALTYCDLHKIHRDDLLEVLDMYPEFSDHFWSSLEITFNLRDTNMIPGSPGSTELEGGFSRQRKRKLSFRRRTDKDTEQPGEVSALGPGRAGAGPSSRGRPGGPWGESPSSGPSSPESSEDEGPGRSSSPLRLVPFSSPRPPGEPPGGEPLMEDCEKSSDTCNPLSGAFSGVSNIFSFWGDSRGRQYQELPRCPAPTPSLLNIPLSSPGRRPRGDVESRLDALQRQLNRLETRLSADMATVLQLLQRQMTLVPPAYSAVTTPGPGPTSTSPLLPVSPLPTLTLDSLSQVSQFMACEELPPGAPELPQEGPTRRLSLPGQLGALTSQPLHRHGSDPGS

Consider `O=C(c1ccccn1)[C@]12Cc3cnn(-c4ccc(F)cc4)c3C=C1CCN(S(=O)(=O)c1ccc(C(F)(F)F)cc1)C2` [DAZUCORILANT], for which, in data set [1], the IC50 turned out to be 5000 nM. In addition, the inhibition constant Ki amounted to 100 nM on Glucocorticoid receptor [2], 13 nM on Glucocorticoid receptor [3], 765 nM in data set [4] and 0.16 nM at Glucocorticoid receptor [17]. The EC50 on Glucocorticoid receptor [5] is 280 nM; in data set [6] it was 1600 nM. The same compound came in with a bioavailability in data set [7] of 31%. Also, the Cmax in data set [8] amounted to 375 ng/mL. For the same compound, the clearance in data set [9] came out at 11 mL/min/kg. Further, the outcome in the data set with Rattus norvegicus [10] and in the data set with Rattus norvegicus [11] was Active. For the same compound, the result with Rattus norvegicus [12] was inactive. Also, the Imax in data set [13] was 62%; in the data set on Hepatocyte [14], 100%. Also, the Emax in data set [15] came out at 51%; with Hepatocyte [16], 110%.
